{"source": "ChEMBL document CHEMBL3244405", "about": "“Imidazo[4,5-f]quinolines. 4. Synthesis and anthelmintic activity of a series of imidazo[4,5-f]quinolin-9-ols” (J Med Chem, 1978)", "key": {"[1]": {"system": "Taenia crassiceps", "experiment": "Anthelmintic activity against Taenia crassiceps infected in beagle dog assessed as complete parasite clearance at 100 mg/kg after 9 days", "assay_type": "functional, organism-based", "set-up": "dose 100 mg/kg", "in_short": "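Dogs received a recently isolated *T. crassiceps* strain as 40 cysts per dog, taken from mice and given perorally in gelatin capsules to young beagles. On day 37, drug was given in gelatin capsules, three dogs per test. Dogs were sacrificed 9 days after treatment, and intestinal scolices were counted as worms recovered at necropsy.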"}, "[2]": {"system": "Rodentolepis nana", "experiment": "Anthelmintic activity against Hymenolepis nana infected in mouse assessed as reduction in worm burden at 300 mg/kg bid for 5 days relative to control", "assay_type": "functional", "set-up": "scale not given: the % may be the effect or the level left", "in_short": "(§1)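 Mice carried the tapeworm *H. nana* and were dosed at 300, 100, 50, 25, 10, 5 or 2.5 mg/kg. Activity was read as percent reduction in worm burden, and significance was tested by Mann-Whitney U test. The rest of the procedure follows an earlier publication.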"}, "[3]": {"system": "Rodentolepis nana", "experiment": "Anthelmintic activity against Hymenolepis nana infected in mouse assessed as reduction in worm burden at 100 mg/kg bid for 5 days relative to control", "assay_type": "functional", "set-up": "scale not given: the % may be the effect or the level left", "in_short": "as §1"}, "[4]": {"system": "Rodentolepis nana", "experiment": "Anthelmintic activity against Hymenolepis nana infected in mouse assessed as reduction in worm burden at 50 mg/kg bid for 5 days relative to control", "assay_type": "functional", "set-up": "scale not given: the % may be the effect or the level left", "in_short": "as §1"}, "[5]": {"system": "Rodentolepis nana", "experiment": "Anthelmintic activity against Hymenolepis nana infected in mouse assessed as reduction in worm burden at 25 mg/kg bid for 5 days relative to control", "assay_type": "functional", "set-up": "scale not given: the % may be the effect or the level left", "in_short": "as §1"}, "[6]": {"system": "Rodentolepis nana", "experiment": "Anthelmintic activity against Hymenolepis nana infected in mouse assessed as reduction in worm burden at 10 mg/kg bid for 5 days relative to control", "assay_type": "functional", "set-up": "scale not given: the % may be the effect or the level left", "in_short": "as §1"}, "[7]": {"system": "Rodentolepis nana", "experiment": "Anthelmintic activity against Hymenolepis nana infected in mouse assessed as reduction in worm burden at 5 mg/kg bid for 5 days relative to control", "assay_type": "functional", "set-up": "scale not given: the % may be the effect or the level left", "in_short": "as §1"}, "[8]": {"system": "Rodentolepis nana", "experiment": "Anthelmintic activity against Hymenolepis nana infected in mouse assessed as reduction in worm burden at 2.5 mg/kg bid for 5 days relative to control", "assay_type": "functional", "set-up": "scale not given: the % may be the effect or the level left", "in_short": "as §1"}, "[9]": {"system": "Taenia pisiformis", "experiment": "Anthelmintic activity against Taenia pisiformis infected in beagle dog assessed as complete parasite clearance at 50 to 150 mg/kg, po after 10 days", "assay_type": "functional, organism-based", "in_short": "(§2)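 Beagles infected with *T. pisiformis*, aged from puppies to 2–3 years, received single oral doses of 50–150 mg/kg body weight. Readouts were worm clearance plus observation for emesis and other untoward clinical signs.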"}, "[10]": {"system": "Canis familiaris", "experiment": "Toxicity in beagle dog assessed as emesis at 50 to 150 mg/kg, po", "assay_type": "organism-based, Canis lupus familiaris", "set-up": "dose 50-150 mg/kg, route oral", "conditions": "in vivo", "in_short": "as §2"}, "[11]": {"system": "Canis familiaris", "experiment": "Toxicity in beagle dog assessed as untoward clinical signs at 50 to 150 mg/kg, po", "assay_type": "organism-based, Canis lupus familiaris", "set-up": "dose 50-150 mg/kg, route oral", "conditions": "in vivo", "in_short": "as §2"}, "[12]": {"system": "Syphacia obvelata", "experiment": "Anthelmintic activity against Syphacia obvelata infected in mouse assessed as complete parasite clearance at 50 mg/kg bid for 5 days", "assay_type": "functional, organism-based", "set-up": "dose 50 mg/kg"}, "[13]": {"system": "Syphacia obvelata", "experiment": "Anthelmintic activity against Syphacia obvelata infected in mouse assessed as reduction in worm burden at 10 mg/kg bid for 5 days relative to control", "assay_type": "functional", "set-up": "scale not given: the % may be the effect or the level left"}, "[14]": {"system": "Moniezia", "experiment": "Anthelmintic activity against Moniezia species infected in sheep assessed as complete parasite clearance at 50 mg/kg for 3 days administered as drench solution", "assay_type": "functional, organism-based", "set-up": "dose 50 mg/kg", "in_short": "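Sheep were naturally infected. Drug was mixed with water and sonified to a creamy consistency, then given as a drench. Animals were sacrificed 3 days after dosing and the intestines were examined for worms.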"}, "[15]": {"system": "Mus musculus", "experiment": "Toxicity in mouse infected with Hymenolepis nana at 300 mg/kg bid for 5 days", "assay_type": "organism-based", "set-up": "dose 300 mg/kg", "conditions": "in vivo, 120 h"}}, "note": "Activity calls are given as the source filed them. The rule behind the calls is not given here."}
{"smiles": "Cc1cc(O)c2c(ccc3nc(-c4ccco4)[nH]c32)n1", "note": "[FURODAZOLE]", "values": [{"measurement": "Activity", "setting": "[1]", "value": "Active"}, {"measurement": "Activity", "setting": "[2]", "value": 100, "unit": "%"}, {"measurement": "Activity", "setting": "[3]", "value": 100, "unit": "%"}, {"measurement": "Activity", "setting": "[4]", "value": 100, "unit": "%"}, {"measurement": "Activity", "setting": "[5]", "value": 100, "unit": "%"}, {"measurement": "Activity", "setting": "[6]", "value": 75, "unit": "%"}, {"measurement": "Activity", "setting": "[7]", "value": 57, "unit": "%"}, {"measurement": "Activity", "setting": "[8]", "value": 35, "unit": "%"}, {"measurement": "Activity", "setting": "[9]", "value": "Active"}, {"measurement": "Activity", "setting": "[10]", "value": "Toxic"}, {"measurement": "Activity", "setting": "[11]", "value": "Toxic"}, {"measurement": "Activity", "setting": "[12]", "value": "Active"}, {"measurement": "Activity", "setting": "[13]", "value": 68, "unit": "%"}, {"measurement": "Activity", "setting": "[14]", "value": "Active"}]}
{"smiles": "Cc1cc(O)c2c(ccc3nc(-c4ccccc4Cl)[nH]c32)n1", "values": [{"measurement": "Activity", "setting": "[2]", "value": 100, "unit": "%"}, {"measurement": "Activity", "setting": "[3]", "value": 100, "unit": "%"}, {"measurement": "Activity", "setting": "[4]", "value": 75, "unit": "%"}, {"measurement": "Activity", "setting": "[5]", "value": "inactive"}]}
{"smiles": "Cc1cc(O)c2c(ccc3nc(-c4ccccc4)[nH]c32)n1", "values": [{"measurement": "Activity", "setting": "[2]", "value": 100, "unit": "%"}, {"measurement": "Activity", "setting": "[3]", "value": 93, "unit": "%"}, {"measurement": "Activity", "setting": "[4]", "value": 94, "unit": "%"}, {"measurement": "Activity", "setting": "[5]", "value": 77, "unit": "%"}, {"measurement": "Activity", "setting": "[6]", "value": "inactive"}]}
{"smiles": "Oc1cc(-c2ccccc2)nc2ccc3nc(-c4ccccc4)[nH]c3c12", "values": [{"measurement": "Activity", "setting": "[2]", "value": 100, "unit": "%"}, {"measurement": "Activity", "setting": "[3]", "value": 100, "unit": "%"}, {"measurement": "Activity", "setting": "[4]", "value": 82, "unit": "%"}, {"measurement": "Activity", "setting": "[5]", "value": "inactive"}]}
{"smiles": "Cc1ccc(-c2nc3ccc4nc(C)cc(O)c4c3[nH]2)cc1", "values": [{"measurement": "Activity", "setting": "[2]", "value": 70, "unit": "%"}, {"measurement": "Activity", "setting": "[3]", "value": "inactive"}]}
{"smiles": "CCCCCCOc1ccc(C(=N)N(CCCC)CCCC)c2ccccc12", "note": "[BUNAMIDINE]", "values": [{"measurement": "Activity", "setting": "[3]", "value": 100, "unit": "%"}, {"measurement": "Activity", "setting": "[4]", "value": 59, "unit": "%"}, {"measurement": "Activity", "setting": "[5]", "value": 30, "unit": "%"}, {"measurement": "Activity", "setting": "[6]", "value": "inactive"}, {"measurement": "Activity", "setting": "[15]", "value": "Toxic"}]}
{"smiles": "Cc1nc2ccc3nc(-c4ccccc4)[nH]c3c2c(O)c1C", "values": [{"measurement": "Activity", "setting": "[2]", "value": 100, "unit": "%"}, {"measurement": "Activity", "setting": "[3]", "value": 100, "unit": "%"}, {"measurement": "Activity", "setting": "[4]", "value": 94, "unit": "%"}, {"measurement": "Activity", "setting": "[5]", "value": "inactive"}]}
{"smiles": "Oc1c2c(nc3ccc4nc(-c5ccccc5)[nH]c4c13)CCC2", "values": [{"measurement": "Activity", "setting": "[2]", "value": 100, "unit": "%"}, {"measurement": "Activity", "setting": "[3]", "value": 100, "unit": "%"}, {"measurement": "Activity", "setting": "[4]", "value": 41, "unit": "%"}, {"measurement": "Activity", "setting": "[5]", "value": "inactive"}]}
